# Compounds with a hit are over-represented: about 1.7% of the library has one in this group of screens.
# Efflux pump mplx: inhibitors of Candida efflux pumps in yeast, primary screen, S. cerevisiae, Nile Red, multiplex; S. cerevisiae Candida pump triplex; inhibition, % at 10 µM; 0.44% of 330,000 active; AID 485275, 2010;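 active = plate passing quality check with inhibition over a set limit, or well fluorescence over plate mean plus 4 SD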;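 note: Nile Red retained in pooled yeast measured as flow cytometry median fluorescence; 0% = buffer negative control and 100% = Enniatin B positive control; higher means more Nile Red kept so more efflux inhibition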
# DSG3 Ab inh: inhibitors of pemphigus antibody binding to DSG3, primary screen, biochemical, bead-based, flow cytometry, scFv-GFP; Desmoglein-3 (Homo sapiens), P32926; 0.48% of 310,000 active; AID 588358, 2011; DSG3-coupled beads, scFv-anti-DSG3-GFP binding; stronger effect = lower value; binding (percent of control), % at 10 µM;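 active = binding more than 3 SD below its plate's average and above zero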;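 note: hits lower antibody fragment binding to DSG3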
# Target sequence (P32926 whole entry, looked up, the tested form may be a part): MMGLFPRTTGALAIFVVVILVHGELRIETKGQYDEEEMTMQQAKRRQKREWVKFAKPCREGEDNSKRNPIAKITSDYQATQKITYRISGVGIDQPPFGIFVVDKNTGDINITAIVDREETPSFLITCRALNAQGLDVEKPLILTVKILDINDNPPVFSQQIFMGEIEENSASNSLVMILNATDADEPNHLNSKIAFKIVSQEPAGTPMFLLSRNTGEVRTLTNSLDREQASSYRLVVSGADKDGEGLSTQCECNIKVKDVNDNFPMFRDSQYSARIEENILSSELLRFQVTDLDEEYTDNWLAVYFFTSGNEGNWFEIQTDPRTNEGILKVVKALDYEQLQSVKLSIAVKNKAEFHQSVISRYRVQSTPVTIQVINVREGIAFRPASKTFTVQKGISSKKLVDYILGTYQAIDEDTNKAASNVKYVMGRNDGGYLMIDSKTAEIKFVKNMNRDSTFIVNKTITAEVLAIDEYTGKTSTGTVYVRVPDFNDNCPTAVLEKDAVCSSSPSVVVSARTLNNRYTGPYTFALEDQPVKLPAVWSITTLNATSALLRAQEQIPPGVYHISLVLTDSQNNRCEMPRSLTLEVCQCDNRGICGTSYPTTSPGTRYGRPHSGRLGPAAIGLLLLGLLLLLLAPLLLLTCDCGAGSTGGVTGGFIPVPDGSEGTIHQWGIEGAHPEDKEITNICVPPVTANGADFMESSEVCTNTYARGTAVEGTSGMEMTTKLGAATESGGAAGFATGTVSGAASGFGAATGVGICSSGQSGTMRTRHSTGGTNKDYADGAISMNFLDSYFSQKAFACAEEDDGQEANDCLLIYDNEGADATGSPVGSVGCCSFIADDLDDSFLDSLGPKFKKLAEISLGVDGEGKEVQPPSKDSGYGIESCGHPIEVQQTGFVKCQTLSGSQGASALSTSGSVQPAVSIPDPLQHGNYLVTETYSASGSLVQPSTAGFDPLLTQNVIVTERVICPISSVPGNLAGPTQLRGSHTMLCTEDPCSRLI
# Arrestin-AP2 inh: inhibitors of beta-arrestin/AP2 binding, primary screen, biochemical, GPCR trafficking, flow cytometry; beta-arrestin 1 C-terminal peptide binding to AP2 beta2-adaptin appendage (human); FITC-arrestin peptide / GST-AP2 beads; AP2 beta2 appendage carries R879A mutation; inhibition, % at 10 µM; 0.31% of 340,000 active; AID 504490, 2011;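 active = inhibition above a set limit, near 3 SD of compounds lacking own fluorescence, cut at about 54% in these data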;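 note: plate controls were DMSO wells for no effect and 5 µM unlabelled arrestin peptide for full effect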
#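 system = GST-tagged AP2 beta2-adaptin appendage (R879A) on 4 µm glutathione beads | reagent = FITC-labelled arrestin peptide probe, 50 nM final | schedule = compound with beads 12 min RT, then probe 1 h RT | signal = HyperCyt-sampled flow cytometry, FL1 channel, ex 488/em 535 nm | read-out = percent response from loss of bead-bound FITC fluorescence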
# Neddylation inh: inhibitors of cullin neddylation, primary screen, biochemical, TR-FRET, uHTS, NAE and Ubc12; NEDD8-conjugating enzyme Ubc12 (Homo sapiens) + NEDD8-activating enzyme E1 regulatory …; 0.58% of 360,000 active; inhibition, % at 25 µM; AID 651699, 2012; in the data active = inhibition above about 36%
# Yeast cmpd fluor: counter-screen for efflux pump inhibitors: compound fluorescence | shares compounds with Efflux pump mplx | S. cerevisiae AD/pABC3, flow cytometry | fluorescence ratio to DMSO, % at 10 µM | 4% of 1,700 active | AID 588517;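 active = fluorescence ratio to DMSO above its plate's cutoff, the plate mean ratio plus 5 SD, cut at about 210% in these data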;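 note: unstained yeast with no Nile Red so the signal is compound autofluorescence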
# CaMdr1 efflux inh: inhibitors of Candida albicans Mdr1 efflux, confirmation, flow cytometry, singleplex, Cherry Pick1 set; inhibition, % at 10 µM; 1% of 1,700 active; S. cerevisiae AD/CaMDR1, Nile Red efflux; AID 588518, 2011; shares compounds with Efflux pump mplx; in the data active = inhibition above about 26%;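 note: 0% = DMSO vehicle and 100% = reference inhibitor; higher means more Nile Red retained so more efflux inhibition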
# Cdr2 pump inh: inhibitors of Candida albicans Cdr2 efflux pump, confirmation, S. cerevisiae AD/CaCDR2, flow cytometry, cherry pick 1, singleplex; Nile Red retention; Nile Red retention ratio vs DMSO, % at 10 µM; AID 588520, 2011; 4% of 1,700 active; shares compounds with Efflux pump mplx; in the data active = Nile Red retention ratio vs DMSO above about 190%;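 note: higher ratio means more blocking of Cdr2 efflux of the dye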
# Cdr1 pump inh: inhibitors of Candida albicans Cdr1 efflux pump, confirmation, S. cerevisiae AD/CaCDR1, flow cytometry, cherry pick 1, singleplex; Nile Red efflux; shares compounds with Efflux pump mplx; inhibition, % at 10 µM; 1% of 1,700 active;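 active = inhibition above the screen-wide mean plus twice its standard deviation, cut at about 32% in these data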
# An asterisk follows results filed as active; . = not tested or not shown.
SMILES,Efflux pump mplx,DSG3 Ab inh,Arrestin-AP2 inh,Neddylation inh,Yeast cmpd fluor,CaMdr1 efflux inh,Cdr2 pump inh,Cdr1 pump inh
Cc1ccc(OCC(=O)Nc2cnn(CCCC(=O)O)c2)c([N+](=O)[O-])c1,3.9*,99.7,4.8,-20.1,148.7,1.8,93.0,0.0
COc1cc(/C=C2\SC(=S)N(NC(=O)c3ccc(O)cc3)C2=O)ccc1O,0.5,83.4,22.4,-44.1,.,.,.,.
Cc1cc(C)nc(Nc2nc(C(N)CCc3ccccc3)cs2)n1 (centres undefined),.,.,.,2.9,.,.,.,.
Cc1nn(C)c(C)c1/C=N/NC(=O)CCn1cc([N+](=O)[O-])cn1,13.8*,121.9,10.8,0.5,93.4,-0.2,95.6,-0.1
CC(=O)c1c(N2CCN(C)CC2)[nH]c(-c2ccccc2)nc1=S,1.5*,80.3,-0.5,-2.4,103.4,-0.1,152.2,0.0
O=C(c1cc(COc2cccc(C(F)(F)F)c2)on1)N1CCC(c2ccccc2)CC1,-0.3,115.5,10.7,1.7,.,.,.,.
O=C(COC(=O)c1cccc(Cl)c1Cl)NCCN1C(=O)CSC1=O,0.0,100.8,-12.6,1.8,112.4,-0.2,108.3,-0.1
COc1ccc(C(C)(NC(C)=O)c2nc(-c3ccc(F)c(Cl)c3)cs2)cc1 (centres undefined),.,.,.,-20.8,.,.,.,.
COc1ccc(NC(=O)N2c3ccccc3C(C)=CC2(C)C)cc1,0.3,97.0,-2.5,7.0,.,.,.,.
Nc1nc(N)c2nc(-c3ccccc3)c(N)nc2n1,-0.1,92.9,-1.8,21.2,.,.,.,.
Cc1cc(=O)oc2c(C)c(OCC(=O)c3ccccc3)ccc12,-0.1,103.2,30.9,-59.4,.,.,.,.
Cc1ccc2nc(C(Cl)(Cl)Cl)nc(N/N=C/c3ccncc3)c2c1,0.4*,97.8,10.5,1.9,104.6,0.2,101.8,0.0
Cc1c(C(=O)OCC(=O)N2CCCC2)cccc1[N+](=O)[O-],0.0,105.3,16.5,-8.1,.,.,.,.
CCN(CC)S(=O)(=O)c1cccc(C(=O)OCC(=O)NCCN2C(=O)CSC2=O)c1,0.1,101.8,-3.6,-15.7,92.1,-0.3,84.5,-0.1
COc1ccc(CN(C2CC2)S(=O)(=O)c2ccccc2Br)cc1,-0.2,102.4,18.1,-12.1,.,.,.,.
O=C(Cn1c2ccccc2c(=O)c2ccccc21)Nc1ccccc1F,16.6*,100.1,-0.8,.,97.6,-0.1,102.9,0.4
N#C/C(=C\c1cccs1)c1nc2ccccc2[nH]1,-0.2,104.5,35.5,-0.9,.,.,.,.
O=C(COc1ccc(Cl)cc1Cl)N(C1CCCCC1)C1CCS(=O)(=O)C1 (centres undefined),0.3,102.0,-12.3,-13.6,.,.,.,.
Cc1ccc(Cl)cc1NC(=O)COC(=O)c1ccc(CN2CCCC2=O)cc1,0.1,105.2,-5.4,-8.5,.,.,.,.
Nc1nnc(SCC(=O)NNC(=O)c2ccc(Cl)cc2)s1,93.4*,99.2,31.1,-7.2,80.1,0.0,93.2,-0.2
CC(=O)Nc1ccc(C(=O)N/N=C/c2ccc(F)cc2)cc1,0.6*,104.8,9.8,-0.3,94.8,-0.3,102.9,0.0
O=C(Nc1ccc(C(=O)N2CCOCC2)cc1)c1ccccc1[N+](=O)[O-],0.3,85.8,-3.8,-8.5,.,.,.,.
O=C(CSc1ccsc1[N+](=O)[O-])NCc1ccco1,-0.1,96.6,1.2,-13.9,.,.,.,.
CC(=O)Nc1ccc(C(=O)OCC(=O)c2ccc(F)cc2)cc1,32.0*,.,3.7,6.2,97.0,-0.1,105.7,-0.1
Cc1cc(Cl)c2oc(C(=O)NCC(C)(C)N3CCOCC3)c(C)c2c1,0.6*,97.3,0.6,6.5,128.1,0.0,102.2,0.2
SMILES,Efflux pump mplx,DSG3 Ab inh,Arrestin-AP2 inh,Neddylation inh,Yeast cmpd fluor,CaMdr1 efflux inh,Cdr2 pump inh,Cdr1 pump inh
Cc1ccnc(SCc2cn3c(C)cccc3n2)n1,1.1*,96.4,9.4,2.4,99.8,-0.2,95.6,-0.1
CC1CCN(C(=O)c2ccc(NS(C)(=O)=O)cc2)CC1,0.6*,87.6,3.8,28.4,99.0,-0.3,107.2,-0.1
COc1ccccc1OCC(=O)N/N=C/c1cccc2cccnc12,0.0,.,41.4,-14.2,.,.,.,.
Cc1ccc(C(=O)NCC(=O)OCc2csc(-c3ccccc3)n2)cc1,6.8*,103.0,0.5,-27.9,109.0,-0.3,110.3,0.0
CCOC(=O)c1[nH]ncc1CN1CCC(Cc2cccc(OC)c2)(C(=O)OCC)CC1,0.0,89.2,11.2,-4.5,.,.,.,.
COc1ccc(CNC(=O)COC(=O)C(CCSC)NC(=O)c2ccco2)cc1OC (centres undefined),-0.2,104.7,-0.6,-21.7,.,.,.,.
O=C(NN1C(=O)/C(=C/c2ccc(O)c(O)c2)SC1=S)c1ccccc1,3.4*,97.7,17.1,-54.8,115.9,0.1,118.4,0.5
CCC(C)NC(=O)c1ccc(CSc2nc3ccncc3n2Cc2ccc(F)cc2)cc1 (centres undefined),0.0,105.3,3.2,-5.7,109.7,0.0,92.2,0.0
O=C(N/N=C/c1ccccc1Br)c1ccc(CSc2cccc3cccnc23)cc1,0.0,104.2,-6.6,37.1,.,.,.,.
COc1cccc(C2=NOC(C(=O)Nc3cccnc3Cl)C2)c1 (centres undefined),0.0,96.3,-1.7,8.9,.,.,.,.
CC(=O)Oc1ccc(N2C(=O)c3cccc4c([N+](=O)[O-])ccc(c34)C2=O)cc1,0.7,119.4,40.1,-13.1,.,.,.,.
CCSc1nc2c(c(=O)[nH]1)C(c1ccncc1)C(C(=O)OC(C)C)=C(C)N2 (centres undefined),0.4*,100.0,-3.0,13.1,92.1,-0.2,107.2,-0.1
N#CC(C#N)=Cc1cnc(N2CCN(c3ccccc3)CC2)s1,0.5,89.2,27.1,0.7,.,.,.,.
CCN(CC(=O)Nc1c(F)cccc1F)C(=O)CCN1C(=O)c2cccc([N+](=O)[O-])c2C1=O,0.0,98.8,5.8,-22.5,.,.,.,.
O=C(N/N=C/c1cccs1)c1ccc2c(c1)OCO2,11.4*,.,-2.8,-14.1,95.5,-0.1,111.5,0.0

# Source: PubChem
